From ChEMBL document CHEMBL4433207, “Novel Isoxazole Derivatives with Potent FXR Agonistic Activity Prevent Acetaminophen-Induced Liver Injury” (ACS Med Chem Lett, 2019) come the findings set out here.

Calls of active or inactive are those of the source. No cut-off for these calls is given here.

Test [1] deals with Mus musculus. The experiment in a line: In-vivo agonist activity at FXR in C57BL/6N N mouse assessed as upregulation of SHP mRNA level at 10 mg/kg, ip dosed daily […] for 3 days by RT-PCR analysis. Type of test: functional, organism-based. An outline of the steps: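 Mice dosed 10 mg/kg daily for 3 days, by gavage or i.p. Total liver RNA analysed by quantitative real-time PCR for SHP or BSEP mRNA, normalized to GAPDH mRNA; mean ± SEM of four mice per group.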

Test [2] has as its target T1, G-protein coupled bile acid receptor 1 (Homo sapiens) (UniProt Q8TDU6).
T1 sequence (whole entry): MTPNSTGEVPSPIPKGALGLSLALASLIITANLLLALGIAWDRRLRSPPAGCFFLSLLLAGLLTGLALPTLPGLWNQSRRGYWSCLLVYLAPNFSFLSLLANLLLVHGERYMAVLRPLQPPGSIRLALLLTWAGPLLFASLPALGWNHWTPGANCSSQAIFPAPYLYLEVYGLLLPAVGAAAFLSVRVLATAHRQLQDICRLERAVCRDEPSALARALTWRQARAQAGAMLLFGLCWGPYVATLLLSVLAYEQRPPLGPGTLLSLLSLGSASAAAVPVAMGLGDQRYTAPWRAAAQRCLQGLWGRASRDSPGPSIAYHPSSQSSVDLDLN
Description: Agonist activity at human GPBAR1 expressed in HEK293T cells at 10 uM after 18 hrs by cAMP response element driven luciferase reporter gene assay. In kind it is functional, cell-based. On the technique in general: A reporter such as luciferase makes a cellular process visible.

The test system of test [3] is Mus musculus. The experiment in a line: Hepatoprotective activity against APAP-induced acute liver injury in C57BL/6N mouse assessed as increase in SOD levels at 30 mg/kg, po administered 45 mins after APAP challenge. Type of test: functional, organism-based. An outline of the steps: (§1)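 C57Bl6 mice given a single 500 mg/kg APAP dose, with test agent at 30 mg/kg; surviving mice sacrificed 24 h later, blood and liver collected. Endpoints: serum AST/ALT, liver H&E histology, hepatic Ugt1a1/Ugt2b1/Sult1a1 mRNA, hepatic GSH, SOD activity and MDA, and plasma APAP, APAP-glucuronide and APAP-sulfate by LC–MS/MS. Mean ± SEM, 5–8 animals per group.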

Test [4] deals with Mus musculus. Description: Hepatoprotective activity against APAP-induced acute liver injury in C57BL/6N mouse assessed as increase in APAP metabolism by measuring increase in APAP-glucuronide level at 30 mg/kg, po administered 45 min after APAP challenge by LC-MS/MS analysis. In kind it is functional, organism-based. Put shortly: as §1
Test [5] has as its system Mus musculus. Description: Hepatoprotective activity against APAP-induced acute liver injury in C57BL/6N mouse assessed as APAP plasma concentration at 30 mg/kg, po administered 45 min after APAP challenge by LC-MS/MS analysis (reference value: 1000 nM). Type of test: functional, organism-based. An outline of the steps: as §1

As to `CC(C)c1onc(-c2c(Cl)cccc2Cl)c1COc1ccc(COc2ccc(C(=O)O)cc2)cc1`, the result in test [1], in test [3] and in test [4] was Active. The result in test [2] was inactive. In addition, the Cp in test [5] was found to be 615 nM.
